Assay results from ChEMBL document CHEMBL1124403, “Studies on semirigid tricyclic analogues of the nigrostriatal toxin 1-methyl-4-phenyl-1,2,3,6-tetrahydropyridine” (J Med Chem, 1989).

Tests used:
[1] = target: T1, Dopamine receptor (Mus musculus) (UniProt P51436+Q8BLD9+Q61616+P61168+P30728); experiment: Black mice were injected intraperitoneally with 100 uMol of test compound and Striatal levels of dopamine in mice measured after 1 week; assay type: functional
In short: (§1)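 Male C-57 black mice, 8–10 weeks old, 25–30 g, six per data point. Dosed ip at 100 μmol/kg in 50 μL normal saline every hour for 4 h; controls received saline only. Times counted from the last injection. Striata dissected and stored at −80 °C. Dopamine measured by HPLC with electrochemical detection after alumina extraction, with DHBA as internal standard; reported as ng/mg tissue.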

[2] = target: T1, Dopamine receptor (Mus musculus); experiment: (§2) Black mice were injected intraperitoneally with 100 uMol /kg of test compound and Striatal levels of dopamine in mice measured after 4 hours; assay type: functional; in short: as §1
[3] = target: T1, Dopamine receptor (Mus musculus); experiment: (§3) Black mice were injected intraperitoneally with 100 uMol of test compound and Striatal levels of Dopamine in mice measured after 1 month; assay type: functional; in short: as §1
[4] = target: T1, Dopamine receptor (Mus musculus); experiment: Black mice were injected intraperitoneally with 100 uMol of test compound and Striatal levels of dopamine in mice measured after 24 hours; assay type: functional; in short: as §1
[5] = target: T2, Amine oxidase [flavin-containing] B (Bos taurus, UniProt P56560); experiment: Rate of oxidation against monoamine oxidase-B (MAO-B)
T2 sequence (P56560 whole entry): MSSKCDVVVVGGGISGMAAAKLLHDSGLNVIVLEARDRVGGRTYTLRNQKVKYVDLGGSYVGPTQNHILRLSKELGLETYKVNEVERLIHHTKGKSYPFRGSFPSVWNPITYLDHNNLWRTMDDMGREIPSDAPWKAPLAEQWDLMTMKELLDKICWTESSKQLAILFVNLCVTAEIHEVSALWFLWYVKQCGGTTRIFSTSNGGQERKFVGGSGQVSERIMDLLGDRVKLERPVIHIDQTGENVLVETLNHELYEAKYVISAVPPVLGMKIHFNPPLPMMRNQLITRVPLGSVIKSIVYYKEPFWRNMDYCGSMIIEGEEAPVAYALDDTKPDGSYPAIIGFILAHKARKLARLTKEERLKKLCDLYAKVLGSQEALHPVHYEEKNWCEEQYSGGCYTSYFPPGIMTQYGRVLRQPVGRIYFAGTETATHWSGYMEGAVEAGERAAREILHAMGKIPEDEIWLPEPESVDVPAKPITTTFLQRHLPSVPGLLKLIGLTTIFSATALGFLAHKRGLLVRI
In short: (§4)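 Beef liver mitochondrial MAO-B, purified, 0.1 unit in 50 mM sodium phosphate pH 7.2 with 0.2% reduced Triton X-100. Substrate at 3 mM (3.0 mM). Initial rate of dihydropyridinium product formation read spectrophotometrically at its λmax (345 nm for MPDP⁺, 360 nm for the tricyclic products), in nmol min⁻¹ mL⁻¹. Controls held 10⁻⁶ M pargyline.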

[6] = target: T2, Amine oxidase [flavin-containing] B; experiment: Binding affinity against Monoamine oxidase B
In short: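 Beef liver mitochondrial MAO-B, purified and cleared of heme protein by sucrose-gradient centrifugation; 0.02 unit enzyme in 50 mM sodium phosphate pH 7.2 with 0.2% (w/v) reduced Triton X-100. Inhibitor at 0–500 μM or 0–100 μM against benzylamine 0.17–3.3 mM. Oxidation followed at 250 nm as initial rates. Lineweaver–Burk plots; Ki taken from secondary replots of slope vs inhibitor concentration.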

[7] = target: T2, Amine oxidase [flavin-containing] B; experiment: Rate of oxidation against monoamine oxidase B; in short: as §4
Mus musculus [8] = experiment: Black mice were injected intraperitoneally with 100 uMol of test compound and Striatal levels of Dopamine in mice measured after 1 week; assay type: functional; in short: as §1
Mus musculus [9] = experiment: Black mice were injected intraperitoneally with 100 uMol of test compound and Striatal levels of Dopamine in mice measured after 24 hours; assay type: functional; in short: as §1
Mus musculus [10] = experiment: as §3; assay type: functional; in short: as §1
Mus musculus [11] = experiment: as §2; assay type: functional; in short: as §1

Row | Structure (SMILES) | Dopamine level [1] [ng/mg] | Dopamine level [2] [ng/mg] | Dopamine level [3] [ng/mg] | Dopamine level [4] [ng/mg] | Rate of oxidation [5] [nM min-1 ml-1] | Ki [6] [µM] | Rate of oxidation [7] [nM min-1 ml-1] | Dopamine level (Mus musculus [8]) [ng/mg] | Dopamine level (Mus musculus [9]) [ng/mg] | Dopamine level (Mus musculus [10]) [ng/mg] | Dopamine level (Mus musculus [11]) [ng/mg]
1 | CN1CC=C(c2ccccc2)CC1 | 2.7 | 4.8 | 5 | 6.5 | 25.87 |  |  |  |  |  | 
2 | CN1CCc2c([nH]c3ccccc23)C1 |  |  |  |  |  | 400 | 0.1 |  |  |  | 
3 | CN1CCC2=C(Cc3ccccc32)C1 |  |  |  |  |  | 75 | 0.21 | 18.2 | 24.5 | 21.9 | 6.5
4 | CN1CCC2C(=Cc3ccccc32)C1 (centres undefined) |  |  |  |  |  | 65 | 0 | 16.4 | 30.3 | 19.2 | 4.3
